Data taken from ChEMBL document CHEMBL2311488 (Bioorg Med Chem Lett, 2013).
In brackets after ≈: the same amount, converted by molar mass.

How the values were obtained:
[1] = target: T1, Neuropeptide Y receptor type 5 (Mus musculus, UniProt O70342); assay: Displacement of [125I]PYY from mouse NPY-Y5 receptor
T1 sequence (O70342 whole entry): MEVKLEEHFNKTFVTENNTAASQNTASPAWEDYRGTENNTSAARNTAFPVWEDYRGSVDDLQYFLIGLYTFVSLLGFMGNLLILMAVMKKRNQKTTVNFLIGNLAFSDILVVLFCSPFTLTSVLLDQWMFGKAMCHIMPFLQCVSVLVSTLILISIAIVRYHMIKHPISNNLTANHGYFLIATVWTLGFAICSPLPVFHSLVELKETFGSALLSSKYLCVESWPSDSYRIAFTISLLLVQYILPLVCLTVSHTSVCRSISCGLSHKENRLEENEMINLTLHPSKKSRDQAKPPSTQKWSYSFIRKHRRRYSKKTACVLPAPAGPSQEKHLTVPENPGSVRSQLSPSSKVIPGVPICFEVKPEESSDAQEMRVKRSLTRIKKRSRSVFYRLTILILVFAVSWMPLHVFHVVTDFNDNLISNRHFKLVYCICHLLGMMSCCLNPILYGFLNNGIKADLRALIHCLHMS

[2] = physchem; conditions: pH 6.8
[3] = organism: Rattus norvegicus; assay: in vitro; conditions: liver microsomes
[4] = in vitro; conditions: human, liver microsomes
[5] = tested on: Mus musculus; assay: Antiobesity activity in DIO mouse assessed as reduction of [cPP1to7, NPY19 to 23, Ala31, Aib32, Gln42]-induced food intake at 12.5 mg/kg, po administered 1 hr prior to [cPP1to7, NPY19 to 23, Ala31, Aib32, Gln42] induction measured after 2 hrs relative to vehicle-treated control; format: functional; set-up: scale not given: the % may be the effect or the level left
In short: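 Mice received oral compound at 12.5 mg/kg 1 h before treatment with a Y5-selective agonist peptide. Food intake was then compared with the increase the agonist induces.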

[6] = tested on: Mus musculus; assay: Antiobesity activity against DIO mouse assessed as reduction of body weight administered as po bid measured for 21 days; format: functional, organism-based
In short: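 Diet-induced obese mice were dosed orally for 21 days, with body weight gain compared against a control group (n = 7).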

[7] = Drug uptake in mouse CSF at 0.5 mg/kg, iv at 30 mins; format: ADME, organism-based, Cerebrospinal fluid; set-up: dose 0.5 mg/kg, route intravenous; conditions: read-out: Drug uptake
In short: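 CSF drug concentration was measured 30 min after a 0.5 mg/kg intravenous dose.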

[8] = tested on: Mus musculus; assay: Toxicity in mouse assessed as appearance of abnormal behavior at 6.25 to 25 mg/kg, po bid measured for 21 days; format: organism-based; set-up: dose 6.25-25 mg/kg, route oral; conditions: in vivo, 504 h
In short: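 Diet-induced obese mice were given compound orally for 21 days and watched for abnormal behavior during dosing.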

Row | SMILES | IC50 [1] | solubility kinetic [2] | remaining at 0.5 h [3] | remaining at 0.5 h [4] | concentration at 0.5 h [7] | Activity [5] | Activity [6] | Activity [8]
1 | CCS(=O)(=O)c1ccc2[nH]c(Oc3cccc(-c4ccccc4)c3)nc2c1 | 9.55 nM | 4.2 µM (≈ 1.59 µg/mL) | 77.3% | 29.1% |  |  |  | 
2 | CCS(=O)(=O)c1ccc2[nH]c(Oc3ccc(-c4ccccc4)nc3)nc2c1 | 2.92 nM | 39.7 µM (≈ 15.1 µg/mL) | > 99.9% | 98.6% | 2.9 ng/mL | 50.8% | Dose-dependent effect | Non-toxic
3 | CCS(=O)(=O)c1ccc2[nH]c(Oc3ccc(-c4ccccn4)cc3)nc2c1 | 4.07 nM | > 50 µM |  |  |  |  |  | 
4 | CCS(=O)(=O)c1ccc2[nH]c(C(=O)c3ccc(-c4ccccc4)cc3)nc2c1 | 2.61 nM | 0.3 µM (≈ 0.117 µg/mL) | > 99.9% | > 99.9% |  |  |  | 
5 | CCS(=O)(=O)c1ccc2nc(OCC(F)(F)c3ccccc3)[nH]c2c1 | 4.39 nM | > 50 µM | 83.8% | 97.9% | 1.7 ng/mL |  |  | 
6 | CCS(=O)(=O)c1ccc2[nH]c(C3(c4ccc(-c5ccccc5)cc4)CC3)nc2c1 | 608 nM | 0.5 µM (≈ 0.201 µg/mL) | 81.3% | 88.5% |  |  |  | 
7 | CCS(=O)(=O)c1ccc2nc(Oc3ccc(-c4ccccc4)cn3)[nH]c2c1 | 96.4 nM | 45.2 µM (≈ 17.2 µg/mL) | > 99.9% | 89.2% |  |  |  | 
8 | CCS(=O)(=O)c1ccc2[nH]c(O[C@H]3CC[C@H](c4ccccc4)CC3)nc2c1 | 3.75 nM | 6.1 µM (≈ 2.35 µg/mL) | 93.8% | > 99.9% |  |  |  | 
9 | CCS(=O)(=O)c1ccc2nc(Oc3cccc(OC(F)(F)F)c3)[nH]c2c1 | 7.11 nM | > 50 µM | 86.2% | 97.1% |  |  |  | 
10 | CCS(=O)(=O)c1ccc2[nH]c(Oc3ccc(OC(F)(F)F)cc3)nc2c1 | 22.4 nM | > 50 µM | 91.6% | 92.8% |  |  |  | 
11 | CCS(=O)(=O)c1ccc2nc(OCCc3ccccc3)[nH]c2c1 | 25 nM | > 50 µM | 37.6% | 88.1% |  |  |  | 
12 | CCS(=O)(=O)c1ccc2nc(C(F)(F)c3ccc(-c4ccccc4)cc3)[nH]c2c1 | 48.6 nM | 0.3 µM (≈ 0.124 µg/mL) | 78.3% | 0.1% |  |  |  | 
13 | CCS(=O)(=O)c1ccc2[nH]c(Oc3ccccc3C(F)(F)F)nc2c1 | 3190 nM | > 50 µM |  |  |  |  |  | 

The remaining compounds from weak to strong by IC50 [1], led by results:

Row | IC50 [1] | solubility kinetic [2] | remaining at 0.5 h [3] | remaining at 0.5 h [4] | concentration at 0.5 h [7] | SMILES | Activity [5] | Activity [6] | Activity [8]
14 | 112 nM | 3 µM (≈ 1.13 µg/mL) | 74.3% | 87.6% |  | CCS(=O)(=O)c1ccc2nc(Cc3ccc(-c4ccccc4)cc3)[nH]c2c1 |  |  | 
15 | 98.1 nM | > 50 µM | 86.9% | 95.2% |  | CCS(=O)(=O)c1ccc2nc(Oc3ccc(C(F)(F)F)cc3)[nH]c2c1 |  |  | 
16 | 80.4 nM | 49.9 µM (≈ 17.5 µg/mL) | 37.9% | 88.5% |  | CCS(=O)(=O)c1ccc2nc(OCc3cccc(Cl)c3)[nH]c2c1 |  |  | 
17 | 41.2 nM | > 50 µM | 88.4% | > 99.9% |  | CCS(=O)(=O)c1ccc2[nH]c(Oc3cccc(C(F)(F)F)c3)nc2c1 |  |  | 
18 | 12.1 nM | 27.5 µM (≈ 10.1 µg/mL) | 0.13% | 63.7% |  | CCS(=O)(=O)c1ccc2[nH]c(SCc3cccc(Cl)c3)nc2c1 |  |  | 
19 | 2.82 nM | 2.5 µM (≈ 0.946 µg/mL) | > 99.9% | > 99.9% |  | CCS(=O)(=O)c1ccc2[nH]c(Oc3ccc(-c4ccccc4)cc3)nc2c1 |  |  | 
